The values that follow come from ChEMBL document CHEMBL1144328, “2,3-Diarylthiophenes as selective EP1 receptor antagonists” (Bioorg Med Chem Lett, 2005).

For series [1], the target named is T1, Prostaglandin E2 receptor EP1 subtype (Homo sapiens) (UniProt P34995).
T1 sequence (whole entry): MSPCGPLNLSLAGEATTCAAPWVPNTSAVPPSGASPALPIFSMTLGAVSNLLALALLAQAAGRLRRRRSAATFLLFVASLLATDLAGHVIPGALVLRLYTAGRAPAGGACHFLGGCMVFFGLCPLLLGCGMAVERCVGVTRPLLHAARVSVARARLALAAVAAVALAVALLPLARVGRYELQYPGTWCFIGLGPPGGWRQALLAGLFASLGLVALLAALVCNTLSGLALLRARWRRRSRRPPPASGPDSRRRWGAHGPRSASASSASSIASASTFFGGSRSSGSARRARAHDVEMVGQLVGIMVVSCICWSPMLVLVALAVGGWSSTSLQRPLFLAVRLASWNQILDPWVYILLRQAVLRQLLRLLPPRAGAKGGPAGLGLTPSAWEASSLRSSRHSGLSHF
The series is described as follows: Inhibitory activity against Prostaglandin E receptor in functional cell based assay. In outline: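 HEK293 cells stably expressing human EP1, grown with hygromycin B and G418 at 37 °C and 6% CO2, seeded one day before, then loaded with FLIPR no-wash dye for 1 h at 37 °C in HBSS/20 mM HEPES pH 7.4. FLIPR fluorescence read after a 10 min antagonist preincubation and 5 min PGE2. PGE2 curves (0.001–30 µM) run alone and at three fixed antagonist concentrations; Kb reported.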

Series [2] addresses T2, Prostaglandin E2 receptor EP1 subtype (Rattus norvegicus, UniProt P70597).
T2 sequence (P70597 whole entry): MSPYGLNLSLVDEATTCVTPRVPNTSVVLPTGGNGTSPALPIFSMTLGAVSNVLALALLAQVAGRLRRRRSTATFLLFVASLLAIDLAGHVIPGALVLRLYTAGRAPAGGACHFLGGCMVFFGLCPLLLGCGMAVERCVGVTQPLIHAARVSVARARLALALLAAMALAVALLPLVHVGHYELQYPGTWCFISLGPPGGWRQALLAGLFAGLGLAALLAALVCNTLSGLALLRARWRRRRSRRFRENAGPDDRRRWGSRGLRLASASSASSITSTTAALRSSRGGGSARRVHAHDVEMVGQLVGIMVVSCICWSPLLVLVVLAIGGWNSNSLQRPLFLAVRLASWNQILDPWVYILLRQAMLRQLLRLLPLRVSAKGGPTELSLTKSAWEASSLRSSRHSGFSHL
Put plainly: Binding affinity towards Prostaglandin E receptor was determined in rat.

The nature of series [3]: Bioavailability of compound in rat. Type of series: ADME, organism-based. The settings on record: in vivo.
Series [4] in a line: Half life of compound in rat. Type of series: ADME. The settings on record: in vivo.
Series [5] is described as follows: Maximum plasma concentration of compound in rat at 4 h. Format: ADME, organism-based.
Series [6] addresses T3, Prostaglandin E2 receptor EP1 subtype (Homo sapiens, UniProt P34995).
T3 sequence (P34995 whole entry): T1 sequence (whole entry)
The series is described as follows: Binding affinity against Prostaglandin E receptor was determined in human.

Series [7] concerns the target T4, Thromboxane A2 receptor (Homo sapiens, UniProt P21731).
T4 sequence (P21731 whole entry): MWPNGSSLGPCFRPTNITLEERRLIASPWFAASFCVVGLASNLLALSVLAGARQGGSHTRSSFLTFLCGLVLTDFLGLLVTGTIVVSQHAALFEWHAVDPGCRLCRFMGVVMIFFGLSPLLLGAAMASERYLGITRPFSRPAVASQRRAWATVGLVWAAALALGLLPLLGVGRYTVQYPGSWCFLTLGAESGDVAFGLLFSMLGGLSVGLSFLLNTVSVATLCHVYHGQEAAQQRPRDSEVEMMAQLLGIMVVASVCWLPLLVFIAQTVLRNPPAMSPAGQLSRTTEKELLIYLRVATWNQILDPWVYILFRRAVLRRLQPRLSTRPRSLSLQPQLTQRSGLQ
The series is described as follows: Binding affinity against human Prostanoid TP receptor.

Series [8] concerns the target T3, Prostaglandin E2 receptor EP1 subtype. Put plainly: Binding affinity against Prostaglandin E receptor in presence of 2% human serum albumin.

Broadly, the Ki is a measure of affinity in units of concentration, obtained from inhibition or displacement. The bioavailability is dose-corrected exposure relative to a reference, in per cent. High values mean much systemic uptake, low ones little systemic uptake. In general, half-life refers to the time needed for the level to fall by half in the phase considered. In general, Cmax refers to the maximum level reached in the sampled fluid or tissue.

SMILES strings stand for the structures.

Take `O=C(O)c1cccc(-c2sccc2-c2cc(Cl)ccc2OCc2ccccc2)n1`: in series [1], the Kb was found to be 1 nM. Further, the inhibitory constant (Ki) in series [2] was determined as 12 nM; in series [6] it was 6 nM; in series [7], 140 nM; in series [8] it was 280 nM. The compound also displayed a bioavailability in series [3] of 73%. The half-life in series [4] was 4 h. The Cmax in series [5] worked out at 20 µM.

Turning to `O=C(O)c1cncc(-c2sccc2-c2cc(Cl)ccc2OCc2ccccc2)c1`, in series [1], the Kb is 4 nM. Moreover, the half-life in series [4] is less than 0.5 h. Besides, the inhibition constant Ki in series [6] came out at 3 nM; in series [7], 230 nM; in series [8] it was 90 nM.

In the case of `NS(=O)(=O)c1cccc(-c2ccsc2-c2cc(Cl)ccc2OCc2ccccc2)c1`, the Kb in series [1] was 100 nM. The compound also had a half-life in series [4] of 2 h. Further, the inhibition constant (Ki) in series [6] was found to be 8 nM; in series [7], 390 nM; in series [8], 18 nM.

`CC(NC(=O)c1cccc(-c2sccc2-c2cc(Cl)ccc2OCc2ccccc2)c1)c1cccnc1` (stereo not given) came in with a Kb in series [1] of 97 nM. Further, in series [4], the half-life was less than 1 h. Further, the Ki was 9 nM in series [6], 1200 nM in series [7] and 17 nM in series [8].

Consider `OC(O)(c1cncc(-c2sccc2-c2cc(Cl)ccc2OCc2ccccc2)c1)C(F)(F)F`, for which, in series [1], the Kb is 70 nM. This compound gave a half-life in series [4] of 2 h. Besides, the Ki in series [6] is 4 nM; in series [7], 220 nM; in series [8] it was 5 nM.

`O=C(Cc1ccccc1)Nc1cccc(-c2sccc2-c2cc(Cl)ccc2OCc2ccccc2)c1` gave a half-life in series [4] of less than 1 h. The figures for the Ki in series [6], in series [7] and in series [8] were 4 nM, greater than 21000 nM and 5 nM, respectively.

Regarding `O=C(O)c1cccc(-c2sccc2-c2cc(Cl)ccc2OCc2ccccc2)c1`, the Kb in series [1] stood at 7 nM. The half-life in series [4] was less than 0.5 h. The values for the Ki in series [6], in series [7] and in series [8] were 4 nM, 100 nM and 70 nM, respectively.

In turn, `OC(c1cncc(-c2sccc2-c2cc(Cl)ccc2OCc2ccccc2)c1)C(F)(F)F` (stereo not given) had a half-life in series [4] of 1 h. Further, the Ki in series [6] was 3 nM; in series [7], 120 nM; in series [8], 6 nM.

With `O=S(=O)(Cc1ccccc1)Nc1cccc(-c2sccc2-c2cc(Cl)ccc2OCc2ccccc2)c1`, in series [4], the half-life is less than 1 h. The results for the Ki in series [6], in series [7] and in series [8] were 52 nM, greater than 21000 nM and 72 nM, respectively.

On to `N#CC(O)c1cncc(-c2sccc2-c2cc(Cl)ccc2OCc2ccccc2)c1` (stereo not given), for which the Ki in series [6] stood at 23 nM; in series [7], 360 nM; in series [8] it was 160 nM.

As for `OC(c1cncc(-c2sccc2-c2cc(Cl)ccc2OCc2ccccc2)c1)(C(F)(F)F)C(F)(F)F`, the results for the Ki in series [6] and in series [7] were 260 nM and 200 nM, respectively.

The compound `O=C(O)Cc1cccc(-c2sccc2-c2cc(Cl)ccc2OCc2ccccc2)c1` displayed a Kb in series [1] of 66 nM. In series [4], this compound had a half-life of 3 h. Further, the Ki stood at 15 nM in series [6], 150 nM in series [7] and 220 nM in series [8].
